Here are results for three compounds from ChEMBL document CHEMBL1124552 (J Med Chem, 1989).

The nature of data set [1]: Average half life period was determined. It is filed as ADME.
Data set [2] can be described thus: Half life period was determined. It is filed as ADME. To be noted: rat.
Data set [3] in a line: Second order rate constant for Alkylation reaction by the compound (17 mM) at temperature 47 degrees C with 1 M lutidine at pH 7.4 in the presence of 10 mol equiv of 2-mercaptoethanol. Format: functional. An outline of the steps:
(§1)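 Decomposition followed over time by 31P NMR in 1 M lutidine buffer made with D2O, "pH" 7.4 (meter reading plus 0.4 unit for the deuterium isotope effect), with 2-mercaptoethanol as trapping agent. Concentrations of species A, B and C were tracked against time, and k1 (first alkylation) and k2 (second alkylation) were derived from them.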

Data set [4] in a line: First order rate constant for Alkylation reaction by the compound (17 mM) at temperature 20 degrees C with 1 M lutidine at […] in the presence of 10 mol equiv of 2-mercaptoethanol. It is filed as functional.
Data set [5] can be described thus: First order rate constant for Alkylation reaction by the compound (17 mM) at temperature 47 degrees C with 1 M lutidine at pH 7.4 in the presence of 10 mol equiv of 2-mercaptoethanol. It is filed as functional. The procedure, abridged: as §1
Data set [6] is described as follows: Second order rate constant for Alkylation reaction by the compound (11 mM) at temperature 20 degrees C with 1 M lutidine at pH 7.4 in the presence of 63 mol equiv of 2-mercaptoethanol. Format: functional. An outline of the steps:
as §1

The nature of data set [7]: Second order rate constant for Alkylation reaction by the compound (17 mM) at temperature 37 degrees C with 1 M lutidine at pH 7.4 in the presence of 10 mol equiv of sodium thiosulfate. It is filed as functional. The procedure, abridged:
(§2)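 Run by 31P NMR in 1 M lutidine (D2O), "pH" 7.4 (corrected meter reading), 37 °C, with 10 mol equiv sodium thiosulfate as trapping agent. Overlapping A, B and C resonances were resolved by least-squares fitting to three Lorentzians or by Lorentz–Gauss resolution enhancement. This gave concentration–time estimates, from which k1 and k2 were derived.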

The nature of data set [8]: First order rate constant for Alkylation reaction by the compound (17 mM) at temperature 37 degrees C with 1 M lutidine at pH 7.4 in the presence of 10 mol equiv of 2-mercaptoethanol. Format: functional. An outline of the steps: as §1
Data set [9] can be described thus: Second order rate constant for Alkylation reaction by the compound (17 mM) at temperature 27 degrees C with 1 M lutidine at pH 7.4 in the presence of 10 mol equiv of 2-mercaptoethanol. It is filed as functional. An outline of the steps: as §1
The nature of data set [10]: Half life period for first alkylation reaction was determined. It is filed as ADME. The procedure, abridged: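 Half-life derived from the k1 value (first alkylation, i.e. mustard disappearance), measured by 31P NMR in 1 M lutidine, "pH" 7.4, 37 °C, with trapping agent.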
The nature of data set [11]: First order rate constant for Alkylation reaction by the compound (11 mM) at temperature 20 degrees C with 1 M lutidine at pH 7.4 in the presence of 63 mol equiv of 2-mercaptoethanol. It is filed as functional. An outline of the steps:
as §1

Data set [12] in a line: Pka value at 20 degrees C. An outline of the steps:
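31P NMR chemical shift recorded in unbuffered water as a function of solution pH at 20 °C. The shift versus pH data were fitted to the Henderson–Hasselbalch equation to give the pKa.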

The nature of data set [13]: Second order rate constant for Alkylation reaction by the compound (17 mM) at temperature 37 degrees C with 1 M lutidine at pH 7.4 in the presence of 10 mol equiv of 2-mercaptoethanol. It is filed as functional. The procedure, abridged: as §1
The nature of data set [14]: First order rate constant for Alkylation reaction by the compound (17 mM) at temperature 37 degrees C with 1 M lutidine at pH 7.4 in the presence of 10 mol equiv of sodium thiosulfate. Format: functional. An outline of the steps:
as §2

Data set [15] can be described thus: First order rate constant for Alkylation reaction by the compound (17 mM) at temperature 27 degrees C with 1 M lutidine at pH 7.4 in the presence of 10 mol equiv of 2-mercaptoethanol. Format: functional. The procedure, abridged: as §1

The half-life is how long it takes for the measured level to halve.

Each structure is given as a SMILES string. Values joined by “and” are separate entries in the source; they are usually repeats but may differ in a detail not shown here. Equal entries are not always repeated.

`OC1CCOP(NCCCl)N1CCCl` (trans isomer) showed a half-life in [1] of 1.03 h.
Regarding `O=P1(NCCCl)OCCC(O)N1CCCl` (stereo unspecified) [ALDOIFOSFAMIDE], the values for the half-life in data set [1] and in data set [2] were 0.733 h and 1 h, respectively.
For `O=P(O)(NCCCl)NCCCl` [PALIFOSFAMIDE], the K2 was 20 10e-3 min-1 in data set [3]; 0.63 10e-3 min-1 in data set [6]; 4.29 10e-3 min-1 in [7]; 1.14 10e-3 min-1 in [9]; 4.05 10e-3 min-1 in data set [13]. The K1 in data set [4] is 1.2 10e-3 min-1; in data set [5], 34.3 10e-3 min-1; in [8] it was 9.03 10e-3 min-1; in [11] it was 1.07 10e-3 min-1; in data set [14], 8.29 10e-3 min-1; in data set [15] it was 2.36 10e-3 min-1. The T1/2 in [10] was 1.28 h and 2.85 h. In data set [12], this compound returned a Pka of 4.28.
